Reference: ChEMBL document CHEMBL4680254, “Design, synthesis and discovery of 2(1H)-quinolone derivatives for the treatment of pulmonary fibrosis through inhibition of TGF-β/smad dependent and independent pathway” (Eur J Med Chem, 2020)

Key:
[1] = Cytotoxicity against rat NRK-49F cells assessed as cell survival rate at 10 uM incubated for 72 hrs by MTT assay; format: cell-based; conditions: read-out: Activity
Procedure, shortened: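 NRK-49F cells were seeded at 0.5×10^5 cells/ml, cultured overnight, then exposed to compound 10 µM for 72 h. MTT was added and incubated 4 h, formazan dissolved in DMSO and absorbance read. Survival = (treated − zero)/(blank − zero) A ×100%, done in triplicate.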

[2] = test system: NRK-49F; experiment: Inhibition of TGF-beta-induced collagen accumulation in rat NRK-49F cells at 10 uM incubated for 2 days by PSR staining based microscopic analysis relative to control; format: functional; conditions: 48 h, time 2 day
Procedure, shortened: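 NRK-49F cells were grown 3 days in DMEM with 5% FBS, then 2 days in DMEM with 1% ITS. Next came 2 days with TGF-β 5 ng/ml plus or minus compound 10 µM. Cells were fixed in 4% paraformaldehyde and stained 4 h with 0.1% Picrosirius Red, then rinsed with acetic acid. Dye was eluted with 0.1 M NaOH and OD read at 540 nm. Inhibition = […] ×100%, in triplicate.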

Compound | viability at 72 h, 10 µM [1] | inhibition at 10 µM [2]
CC(=O)N1CCN(CC(=O)Nc2ccc(Sc3cc(=O)[nH]c4ccccc34)cc2)CC1 | 101% | 39.4%
O=C(CN1CCOCC1)Nc1ccc(Nc2cc(=O)[nH]c3ccccc23)cc1 | 81.9% | 40.9%
CN1CCN(CC(=O)Nc2ccc(Oc3cc(=O)[nH]c4ccccc34)c(F)c2)CC1 | 99% | 73.9%
CCN1CCN(CC(=O)Nc2ccc(Nc3cc(=O)[nH]c4ccccc34)cc2)CC1 | 64.8% | 46%
O=C(CN1CCCCC1)Nc1ccc(Oc2cc(=O)[nH]c3ccccc23)c(F)c1 | 87.2% | 38.3%
O=C(CN1CCNCC1)Nc1ccc(Oc2cc(=O)[nH]c3ccccc23)c(F)c1 | 93.3% | 60.3%
CC1CCN(CC(=O)Nc2ccc(Nc3cc(=O)[nH]c4ccccc34)cc2)CC1 | 82.5% | 20.1%
CC(=O)N1CCN(CC(=O)Nc2ccc(Oc3cc(=O)[nH]c4ccccc34)cc2)CC1 | 96.3% | 50%
CCNCC(=O)Nc1ccc(Oc2cc(=O)[nH]c3ccccc23)c(F)c1 | 99.3% | 50.6%
O=C(CN1CCCC1)Nc1ccc(Oc2cc(=O)[nH]c3ccccc23)c(F)c1 | 96.4% | 49.5%
CC1CCN(CC(=O)Nc2ccc(Oc3cc(=O)[nH]c4ccccc34)cc2)CC1 | 79.9% | 31.5%
O=C(CNC1CCOCC1)Nc1ccc(Oc2cc(=O)[nH]c3ccccc23)cc1 | 96% | 46%
O=C(CN1CCN(C(=O)C2CC2)CC1)Nc1ccc(Oc2ccc3[nH]c(=O)ccc3c2)c(F)c1 | 95.2% | 34.6%
CCNCC(=O)Nc1ccc(Nc2cc(=O)[nH]c3ccccc23)cc1 | 83.7% | 28.7%
CC(=O)N1CCN(CC(=O)Nc2ccc(Oc3cc(=O)[nH]c4ccccc34)c(F)c2)CC1 | 108% | 42.7%
CCN1CCN(CC(=O)Nc2ccc(Sc3cc(=O)[nH]c4ccccc34)cc2)CC1 | 78% | 56.6%
O=C(CN1CCOCC1)Nc1ccc(Oc2cc(=O)[nH]c3ccccc23)c(F)c1 | 90.8% | 47.3%
CCN1CCN(CC(=O)Nc2ccc(Oc3cc(=O)[nH]c4ccccc34)c(F)c2)CC1 | 89.6% | 49.1%
O=C(CNC1CCOCC1)Nc1ccc(Oc2cc(=O)[nH]c3ccccc23)c(F)c1 | 90.8% | 53.9%
CCN1CCN(CC(=O)Nc2ccc(Oc3cc(=O)[nH]c4ccccc34)cc2)CC1 | 91.7% | 41.7%
CC1CCN(CC(=O)Nc2ccc(Oc3cc(=O)[nH]c4ccccc34)c(F)c2)CC1 | 105% | 45.9%
CC(C)(C)OC(=O)N1CCN(CC(=O)Nc2ccc(Sc3cc(=O)[nH]c4ccccc34)cc2)CC1 | 71.2% | 72.4%
CN1CCN(CC(=O)Nc2ccc(Sc3cc(=O)[nH]c4ccccc34)cc2)CC1 | 86.7% | 40%
CN(C)C1CCN(CC(=O)Nc2ccc(Oc3cc(=O)[nH]c4ccccc34)cc2)CC1 | 81.2% | 43.9%
CC(C)(C)N1CCN(CC(=O)Nc2ccc(Oc3ccc4[nH]c(=O)ccc4c3)c(F)c2)CC1 | 83.3% | 61.5%
CC1CCN(CC(=O)Nc2ccc(Sc3cc(=O)[nH]c4ccccc34)cc2)CC1 | 116% | 28.6%
O=C(CN1CCNCC1)Nc1ccc(Oc2cc(=O)[nH]c3ccccc23)cc1 | 95.1% | 58.1%
CC(C)(C)OC(=O)N1CCN(CC(=O)Nc2ccc(Oc3ccc4ccc(=O)[nH]c4c3)c(F)c2)CC1 | 89.7% | 76.4%
